The source made the active and inactive calls. No cut-off for these calls is given here.
What was measured:
[1] = Cmax in rabbit at 105 mg/kg, ig up to 24 hrs by HPLC analysis; assay type: ADME, organism-based, Oryctolagus cuniculus; design: dose 105 mg/kg, route intragastric; conditions: in vivo, po
Procedure, shortened: (§1)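 Rabbits (n = 4), anesthetised with ether-Fluorothane 10:1, given a single 105 mg/kg dose in water (12 ml) by gastric tube. Ear-vein blood was heparinised at set times up to 24 h, mixed with methanol, centrifuged, dried, redissolved in water and assayed by C18 HPLC. Parameters came from an extravascular noncompartmental model. F = (AUCi.g./dose)/(AUCi.v./dose); CL = dose/AUC; Vss = CL × MRT.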

[2] = Tmax in rabbit at 105 mg/kg, ig by HPLC analysis; assay type: ADME, organism-based, Oryctolagus cuniculus; design: dose 105 mg/kg, route intragastric; conditions: in vivo, po; procedure, shortened: as §1
[3] = Total AUC in rabbit at 105 mg/kg, ig up to 24 hrs by HPLC analysis; assay type: ADME, organism-based, Oryctolagus cuniculus; design: time AUCmax, dose 105 mg/kg, route intragastric; conditions: in vivo, po; procedure, shortened: as §1
[4] = Apparent elimination half life in rabbit at 105 mg/kg, ig by HPLC analysis; assay type: ADME, organism-based, Oryctolagus cuniculus; design: dose 105 mg/kg, route intragastric; conditions: in vivo, po, read-out: beta t1/2 (converted); procedure, shortened: as §1
[5] = Mean residence time in rabbit at 105 mg/kg, ig by HPLC analysis; assay type: ADME, organism-based, Oryctolagus cuniculus; design: dose 105 mg/kg, route intragastric; conditions: in vivo, po; procedure, shortened: as §1
[6] = Total clearance in rabbit at 105 mg/kg, ig up to 24 hrs by HPLC analysis; assay type: ADME, organism-based, Oryctolagus cuniculus; design: dose 105 mg/kg, route intragastric; conditions: in vivo, po; procedure, shortened: as §1
[7] = tested on: Oryctolagus cuniculus; test: Volume of distribution at steady state in rabbit at 105 mg/kg, ig up to 24 hrs by HPLC analysis; assay type: ADME, organism-based; design: dose 105 mg/kg, route intragastric; conditions: in vivo, po; procedure, shortened: as §1
[8] = tested on: Influenza A virus; test: Antiviral activity against Influenza A virus H3N2 (A/Victoria/35/72) infected in MDCK cells assessed as log reduction in viral titer at 502 uM after 48 hrs […]; assay type: functional
Procedure, shortened: (§2)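 MDCK monolayers in MEM with 10% FBS at 37°C under 5% CO2 were infected with allantoic-fluid virus diluted 10−1 to 10−7. Aqueous test compound was added after 1 h adsorption. Virus yield was read at 48 h by haemagglutination with 0.5% chicken erythrocytes, and titres also by plaque assay. Each concentration was run in duplicate.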

[9] = tested on: Influenza A virus; test: Antiviral activity against Influenza A virus (A/Vietnam/1194/2004 (H5N1)) infected in MDCK cells assessed as log reduction in viral titer at 502 uM after 48 hrs […]; assay type: functional
[10] = tested on: Influenza A virus; test: Antiviral activity against Influenza A virus (A/duck/Potsdam/1402-6/1986 (H5N2)) infected in MDCK cells assessed as log reduction in viral titer at 502 uM after 48 hrs […]; assay type: functional
[11] = tested on: Influenza A virus; test: Antiviral activity against Influenza A virus/H7N3 (A/Mallard/NT/12/02) infected in MDCK cells assessed as log reduction in viral titer at 502 uM after 48 hrs by MTT assay; assay type: functional
[12] = tested on: Influenza A virus; test: Antiviral activity against Influenza A virus (A/Hong Kong/1073/99(H9N2)) infected in MDCK cells assessed as log reduction in viral titer at 502 uM after 48 hrs […]; assay type: functional
[13] = tested on: H3N2 subtype; test: Antiviral activity against Influenza A virus (A/Aichi/2/1968(H3N2)) infected in […] assessed as survival rate at 100 mg/kg, ig administered 1 and 24 hrs before infection and 24 to 72 hrs post infection; assay type: functional; conditions: route intragastric
[14] = tested on: H3N2 subtype; test: Antiviral activity against Influenza A virus (A/Aichi/2/1968(H3N2)) infected in […] assessed as survival rate at 50 mg/kg, ig administered 1 and 24 hrs before infection and 24 to 72 hrs post infection; assay type: functional; conditions: route intragastric
[15] = tested on: Influenza B virus; test: Antiviral activity against Influenza B virus (B/Lee/1940) infected in […] assessed as survival rate at 100 mg/kg, ig administered 1 and 24 hrs before infection and 24 to 72 hrs post infection; assay type: functional; conditions: route intragastric
[16] = tested on: Influenza B virus; test: Antiviral activity against Influenza B virus (B/Lee/1940) infected in […] assessed as survival rate at 50 mg/kg, ig administered 1 and 24 hrs before infection and 24 to 72 hrs post infection; assay type: functional; conditions: route intragastric
[17] = tested on: Oryctolagus cuniculus; test: Total AUC in rabbit at 4.3 mg/kg, iv up to 24 hrs by HPLC analysis; assay type: ADME, organism-based; design: time AUCmax, dose 4.3 mg/kg, route intravenous; conditions: in vivo
Procedure, shortened: (§3)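 Rabbits (n = 4) received 4.3 mg/kg in physiological solution into the marginal ear vein over 1 min. Ear-vein blood was heparinised at set times up to 24 h, methanol-extracted and assayed by C18 HPLC with a heptafluorobutyric acid/ethanol gradient. A noncompartmental i.v. infusion model gave AUCtot, T1/2 and MRT; Vss = CL × MRT.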

[18] = tested on: Oryctolagus cuniculus; test: Volume of distribution at steady state in rabbit at 4.3 mg/kg, iv up to 24 hrs by HPLC analysis; assay type: ADME, organism-based; design: dose 4.3 mg/kg, route intravenous; conditions: in vivo; procedure, shortened: as §3
[19] = tested on: Influenza A virus; test: Antiviral activity against Influenza A virus H3N2 (A/Victoria/35/72) infected in MDCK cells assessed as log reduction in viral titer at 385 uM after 48 hrs […]; assay type: functional; procedure, shortened: as §2
[20] = tested on: Influenza A virus; test: Antiviral activity against Influenza A virus H3N2 (A/Victoria/35/72) infected in MDCK cells assessed as log reduction in viral titer at 960 uM after 48 hrs […]; assay type: functional; procedure, shortened: as §2
[21] = tested on: Influenza A virus; test: Antiviral activity against Influenza A virus (A/Vietnam/1194/2004 (H5N1)) infected in MDCK cells assessed as log reduction in viral titer at 385 uM after 48 hrs […]; assay type: functional
[22] = tested on: Influenza A virus; test: Antiviral activity against Influenza A virus (A/Vietnam/1194/2004 (H5N1)) infected in MDCK cells assessed as log reduction in viral titer at 960 uM after 48 hrs […]; assay type: functional
[23] = tested on: Influenza A virus; test: Antiviral activity against Influenza A virus (A/duck/Potsdam/1402-6/1986 (H5N2)) infected in MDCK cells assessed as log reduction in viral titer at 385 uM after 48 hrs […]; assay type: functional
[24] = tested on: Influenza A virus; test: Antiviral activity against Influenza A virus (A/duck/Potsdam/1402-6/1986 (H5N2)) infected in MDCK cells assessed as log reduction in viral titer at 960 uM after 48 hrs by MTT assay; assay type: functional
[25] = tested on: Influenza A virus; test: Antiviral activity against Influenza A virus H7N3 (A/Mallard/NT/12/02) infected in MDCK cells assessed as log reduction in viral titer at 385 uM after 48 hrs […]; assay type: functional
[26] = tested on: Influenza A virus; test: Antiviral activity against Influenza A virus/H7N3 (A/Mallard/NT/12/02) infected in MDCK cells assessed as log reduction in viral titer at 960 uM after 48 hrs by MTT assay; assay type: functional
[27] = tested on: Influenza A virus; test: Antiviral activity against Influenza A virus (A/Hong Kong/1073/99(H9N2)) infected in MDCK cells assessed as log reduction in viral titer at 385 uM after 48 hrs […]; assay type: functional
[28] = tested on: Influenza A virus; test: Antiviral activity against Influenza A virus (A/Hong Kong/1073/99(H9N2)) infected in MDCK cells assessed as log reduction in viral titer at 960 uM after 48 hrs […]; assay type: functional
[29] = Cytotoxicity against MDCK cells after 48 hrs by MTT assay; assay type: cell-based, Canis lupus familiaris; conditions: dog
Procedure, shortened: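 Cytotoxicity was measured on uninfected MDCK monolayers grown in MEM with 10% FBS and penicillin/streptomycin at 37°C under 5% CO2. Viability was read by MTT and expressed as CC50.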

[30] = tested on: Influenza B virus; test: Antiviral activity against Influenza B virus (B/Lee/1940) infected in […] assessed as survival rate at 150 mg/kg, ig administered 1 and 24 hrs before infection and 24 to 72 hrs post infection; assay type: functional; conditions: route intragastric
[31] = tested on: H3N2 subtype; test: Antiviral activity against Influenza A virus (A/Aichi/2/1968(H3N2)) infected in […] at 100 to 150 mg/kg, ig administered after 24 hrs post infection; assay type: functional, organism-based
[32] = tested on: H3N2 subtype; test: Antiviral activity against Influenza A virus (A/Aichi/2/1968(H3N2)) infected in […] at 100 to 150 mg/kg, ig administered after 48 hrs post infection; assay type: functional, organism-based
[33] = tested on: Influenza B virus; test: Antiviral activity against Influenza B virus (B/Lee/1940) infected in […] at 100 to 150 mg/kg, ig administered after 24 hrs post infection; assay type: functional, organism-based
[34] = tested on: Influenza B virus; test: Antiviral activity against Influenza B virus (B/Lee/1940) infected in rabbit at 100 to 150 mg/kg, ig administered after 48 hrs post infection; assay type: functional, organism-based
[35] = tested on: H3N2 subtype; test: Antiviral activity against Influenza A virus (A/Aichi/2/1968(H3N2)) infected in […] at 100 to 150 mg/kg, ig administered 24 hrs before infection; assay type: functional, organism-based
[36] = tested on: H3N2 subtype; test: Antiviral activity against Influenza A virus (A/Aichi/2/1968(H3N2)) infected in […] at 100 to 150 mg/kg, ig administered 1 hr before infection; assay type: functional, organism-based
[37] = tested on: Influenza B virus; test: Antiviral activity against Influenza B virus (B/Lee/1940) infected in […] at 100 to 150 mg/kg, ig administered 24 hrs before infection; assay type: functional, organism-based
[38] = tested on: Influenza B virus; test: Antiviral activity against Influenza B virus (B/Lee/1940) infected in […] at 100 to 150 mg/kg, ig administered 1 hr before infection; assay type: functional, organism-based
[39] = Toxicity against ip dosed rabbit; assay type: organism-based, Oryctolagus cuniculus; conditions: in vivo
[40] = Toxicity against ig dosed rabbit; assay type: organism-based, Oryctolagus cuniculus; conditions: in vivo, po
[41] = Bioavailability in rabbit at 105 mg/kg, ig up to 24 hrs by HPLC analysis; assay type: ADME, organism-based, Oryctolagus cuniculus; conditions: in vivo, po; procedure, shortened: as §1
[42] = tested on: Influenza A virus; test: Antiviral activity against Influenza A virus H3N2 (A/Victoria/35/72) infected in human HuH7 cells assessed as log reduction in viral titer at 1000 ug/ml; assay type: functional, Huh-7
[43] = tested on: Influenza A virus; test: Antiviral activity against Influenza A virus H3N2 (A/Victoria/35/72) infected in HEK293T cells assessed as log reduction in viral titer at 1000 ug/ml; assay type: functional, HEK-293T

CSc1nc2[nH]nc(N)c(=O)n2n1
Cmax [1]: 140 ng/mL
Tmax [2]: 3 h
AUC at 24 h [3]: 690 ng·h/mL
half-life [4]: 0.97 h
MRT [5]: 4.14 h
CL/F [6]: 740 mL/min/kg
Vdss [7]: 58.5 L/kg

CC(N)C12CC3CC(CC(C3)C1)C2 (configuration not stated) [RIMANTADINE]
FC [8]: 5
FC [9]: 1
FC [10]: 2
FC [11]: 3
FC [12]: 0.75
Activity [13]: 85%
Activity [14]: 80%
Activity [15]: 20%
Activity [16]: 15%
AUC [17]: 1200 ng·h/mL
Vdss [18]: 1.2 L/kg

CSc1nc2[n-]nc([N+](=O)[O-])c(=O)n2n1.O.O.[Na+] [TRIAZAVIRINE]
FC [19]: 1
FC [20]: 1
FC [21]: 2
FC [22]: 2.25
FC [23]: 0.5
FC [24]: 1.6
FC [25]: 0.25
FC [26]: 3.5
FC [27]: 0
FC [28]: 0.5
CC50 at 48 h [29]: > 8 mM
Activity [13]: 70%
Activity [30]: 65%
Activity [15]: 65%
Activity [31]: Active
Activity [32]: Active
Activity [33]: Active
Activity [34]: Active
Activity [35]: Active
Activity [36]: Active
Activity [37]: Active
Activity [38]: Active
LD50 [39]: 1400 mg/kg
LD50 [40]: 2200 mg/kg
Cmax [1]: 1100 ng/mL
Tmax [2]: 0.4 h
AUC at 24 h [3]: 3100 ng·h/mL
half-life [4]: 1.1 h
MRT [5]: 2.3 h
CL/F [6]: 617 mL/min/kg
Vdss [7]: 83.5 L/kg
bioavailability [41]: 12.5%
FC [42]: <0.75
FC [43]: <0.75

Reference: ChEMBL document CHEMBL1255449, “Antiviral properties, metabolism, and pharmacokinetics of a novel azolo-1,2,4-triazine-derived inhibitor of influenza A and B virus replication” (Antimicrob Agents Chemother, 2010)
